{"source": "ChEMBL document CHEMBL1131066", "about": "“2-Substituted aminopyrido[2,3-d]pyrimidin-7(8H)-ones. structure-activity relationships against selected tyrosine kinases and in vitro and in vivo anticancer activity” (J Med Chem, 1998)", "key": {"C6 [1]": {"test_system": "C6", "assay": "Weight change of C6 glioma tumor cells in mice at 100 mg/kg peroral dose, days 1-15 administration", "assay_type": "functional, organism-based", "set-up": "dose 100 mg/kg", "settings": "Mus musculus", "summary_of_the_method": "(§1)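 Tumor-bearing nude mice (NCr nu/nu, 18–22 g, 6–8 per group) were implanted in the right axilla with tumor fragments on day 0 and dosed by average cage weight. Vehicle was 50 mM sodium lactate pH 4.0, or 0.5% methyl cellulose suspension; cisplatin was given in saline. Host body weight change is given as the maximum treatment-related weight loss.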"}, "Mus musculus [2]": {"test_system": "Mus musculus", "assay": "Difference in days for treated (T) and control (C) PDGF-transfected mouse fibroblast tumors to reach 750 mg in mice at 100 mg/kg peroral dose, days 1-15 administration", "assay_type": "functional", "settings": "route intraperitoneal, in the assay text read “intraperitoneal” for “peroral”", "summary_of_the_method": "(§2)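 Nude mice (NCr nu/nu), 18–22 g, 6–8 per group, randomized and implanted with serially passaged tumor fragments in the right axilla on day 0. Dosed by average cage weight. Vehicle was 50 mM sodium lactate buffer, pH 4.0, or a 0.5% methyl cellulose suspension for one compound. Cisplatin was given in saline. T − C is the difference in days for treated and control tumors to reach 750 mg.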"}, "[3]": {"molecular_target": "T1, Platelet-derived growth factor receptor beta (Mus musculus, UniProt P05622)", "T1 sequence (P05622 whole entry)": "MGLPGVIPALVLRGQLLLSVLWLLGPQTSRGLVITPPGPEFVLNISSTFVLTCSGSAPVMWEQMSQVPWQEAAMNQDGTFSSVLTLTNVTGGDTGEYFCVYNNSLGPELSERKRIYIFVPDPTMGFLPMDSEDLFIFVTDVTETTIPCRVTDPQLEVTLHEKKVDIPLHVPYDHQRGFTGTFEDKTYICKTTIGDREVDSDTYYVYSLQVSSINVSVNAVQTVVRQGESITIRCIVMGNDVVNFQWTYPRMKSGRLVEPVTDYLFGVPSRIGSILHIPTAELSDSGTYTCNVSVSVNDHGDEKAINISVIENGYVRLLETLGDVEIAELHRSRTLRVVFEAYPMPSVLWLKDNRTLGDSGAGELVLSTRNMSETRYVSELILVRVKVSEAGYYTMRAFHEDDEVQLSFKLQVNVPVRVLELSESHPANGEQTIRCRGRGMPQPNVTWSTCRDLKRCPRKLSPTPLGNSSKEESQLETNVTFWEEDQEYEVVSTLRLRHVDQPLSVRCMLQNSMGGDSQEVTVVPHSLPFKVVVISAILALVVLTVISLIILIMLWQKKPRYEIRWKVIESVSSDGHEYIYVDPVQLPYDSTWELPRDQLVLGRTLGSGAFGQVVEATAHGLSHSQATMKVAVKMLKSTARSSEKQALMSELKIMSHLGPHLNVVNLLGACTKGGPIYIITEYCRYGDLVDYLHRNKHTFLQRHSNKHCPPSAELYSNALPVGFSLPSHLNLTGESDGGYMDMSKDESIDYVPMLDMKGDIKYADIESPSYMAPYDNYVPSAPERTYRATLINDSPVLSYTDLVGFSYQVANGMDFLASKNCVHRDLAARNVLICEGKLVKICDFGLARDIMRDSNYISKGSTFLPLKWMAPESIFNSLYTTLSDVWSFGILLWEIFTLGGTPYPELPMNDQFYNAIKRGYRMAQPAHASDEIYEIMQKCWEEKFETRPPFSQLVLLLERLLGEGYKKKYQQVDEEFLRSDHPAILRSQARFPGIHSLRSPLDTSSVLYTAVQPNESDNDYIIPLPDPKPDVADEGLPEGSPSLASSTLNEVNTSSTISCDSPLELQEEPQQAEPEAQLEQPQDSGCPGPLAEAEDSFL", "assay": "Inhibition of Platelet-derived growth factor receptor (PDGFr)", "summary_of_the_method": "(§3)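 Recombinant kinases (PDGFr-β, FGFr-1, c-Src), enzyme inhibition IC50. Mean of at least two separate determinations, each done in triplicate; replicate values typically varied under 30%.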"}, "C6 [4]": {"test_system": "C6", "assay": "C6 glioma cell growth in soft agar with continuous treatment", "assay_type": "functional, cell-based", "settings": "Rattus norvegicus", "summary_of_the_method": "(§4)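 C6 rat glioma cells (F10 Ham's with 15% horse serum, 2.5% fetal calf serum) exposed 3 days to a concentration series, then plated in soft agar with compound still present at the same concentration; colonies stained and counted after two weeks. IC50; mean of two experiments, each in duplicate.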"}, "SK-OV-3 [5]": {"test_system": "SK-OV-3", "assay": "Weight change of SK-OV-3 cell tumors in mice at 200 mg/kg peroral dose, days 20-34 administration", "assay_type": "functional", "settings": "route intraperitoneal, in the assay text read “intraperitoneal” for “peroral”"}, "HT-29 [6]": {"test_system": "HT-29", "assay": "Weight change of HT-29 cell tumors in mice at 200 mg/kg ip dose, days 15-29 administration", "assay_type": "functional, Mus musculus", "settings": "route intraperitoneal", "summary_of_the_method": "as §1"}, "[7]": {"molecular_target": "T2, Platelet-derived growth factor receptor (Mus musculus, UniProt P05622+P26618)", "assay": "(§5) Inhibition of Platelet-derived growth factor receptor autophosphorylation in NIH3T3 cells", "assay_type": "functional, cell-based", "summary_of_the_method": "(§6)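 Serum-starved 24 h (C6 rat glioma; PDGF-B-transfected NIH3T3), incubated 2 h with a range of concentrations, then stimulated 5 min with 25 ng/mL PDGF-BB. Lysates or immunoprecipitates Western blotted with antiphosphotyrosine antibody, ECL detection. IC50.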"}, "[8]": {"molecular_target": "Epidermal growth factor receptor (Homo sapiens, UniProt P00533)", "sequence (P00533 whole entry)": "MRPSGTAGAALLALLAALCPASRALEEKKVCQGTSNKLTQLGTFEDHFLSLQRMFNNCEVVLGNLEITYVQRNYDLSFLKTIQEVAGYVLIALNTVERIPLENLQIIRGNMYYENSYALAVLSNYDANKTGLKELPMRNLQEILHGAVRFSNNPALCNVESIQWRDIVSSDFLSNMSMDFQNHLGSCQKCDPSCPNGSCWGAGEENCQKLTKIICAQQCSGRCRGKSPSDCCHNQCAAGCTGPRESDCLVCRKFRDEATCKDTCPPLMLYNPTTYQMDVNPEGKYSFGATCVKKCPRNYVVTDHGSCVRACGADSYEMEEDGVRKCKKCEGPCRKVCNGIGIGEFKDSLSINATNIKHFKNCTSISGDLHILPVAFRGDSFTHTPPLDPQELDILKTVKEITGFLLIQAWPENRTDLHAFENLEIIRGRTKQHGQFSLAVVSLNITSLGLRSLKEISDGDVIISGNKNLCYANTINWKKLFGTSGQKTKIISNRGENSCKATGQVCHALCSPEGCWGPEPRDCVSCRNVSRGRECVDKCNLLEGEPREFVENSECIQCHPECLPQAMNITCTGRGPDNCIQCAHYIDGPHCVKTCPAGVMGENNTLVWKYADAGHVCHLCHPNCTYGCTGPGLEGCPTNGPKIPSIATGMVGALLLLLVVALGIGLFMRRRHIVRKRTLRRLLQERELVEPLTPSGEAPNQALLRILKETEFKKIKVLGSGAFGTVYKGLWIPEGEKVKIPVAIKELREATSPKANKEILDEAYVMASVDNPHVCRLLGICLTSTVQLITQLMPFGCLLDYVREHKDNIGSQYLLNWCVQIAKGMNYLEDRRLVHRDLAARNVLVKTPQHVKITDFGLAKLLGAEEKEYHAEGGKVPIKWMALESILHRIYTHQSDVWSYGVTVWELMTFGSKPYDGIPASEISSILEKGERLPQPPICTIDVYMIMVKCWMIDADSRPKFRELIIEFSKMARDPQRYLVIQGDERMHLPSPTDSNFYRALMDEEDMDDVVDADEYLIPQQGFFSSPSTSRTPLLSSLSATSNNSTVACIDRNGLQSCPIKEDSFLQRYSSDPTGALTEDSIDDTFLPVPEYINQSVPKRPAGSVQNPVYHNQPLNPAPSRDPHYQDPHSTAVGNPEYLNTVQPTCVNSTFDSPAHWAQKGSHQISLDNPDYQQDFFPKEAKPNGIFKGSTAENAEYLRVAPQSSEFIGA", "assay": "Inhibitory concentration was evaluated against epidermal growth factor receptor (EGFr) tyrosine kinase"}, "C6 [9]": {"test_system": "C6", "assay": "Difference in days for treated (T) and control (C) C6 glioma cell tumors to reach 750 mg in mice at 100 mg/kg peroral dose, days 1-15 administration", "assay_type": "functional, Mus musculus", "settings": "route oral", "summary_of_the_method": "as §2"}, "C6 [10]": {"test_system": "C6", "assay": "C6 cell growth in soft agar with continuous treatment", "assay_type": "functional, cell-based, Rattus norvegicus", "settings": "Rattus norvegicus, C6", "summary_of_the_method": "as §4"}, "C6 [11]": {"test_system": "C6", "assay": "(§7) Inhibition of C6 cell proliferation in sulforhodamine B assay", "assay_type": "functional, cell-based, Rattus norvegicus", "settings": "Rattus norvegicus, C6", "summary_of_the_method": "(§8)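 C6 rat glioma cells (F10 Ham's, 15% horse serum, 2.5% fetal calf serum) seeded and allowed 24 h to attach, then given serial 2-fold compound dilutions; 4 d at 37 °C, 5% CO2; growth read by sulforhodamine B staining. IC50; mean of two experiments, each in triplicate.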"}, "C6 [12]": {"test_system": "C6", "assay": "C6 cell growth in soft agar with discontinued treatment", "assay_type": "functional, cell-based, Rattus norvegicus", "settings": "Rattus norvegicus, C6", "summary_of_the_method": "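C6 rat glioma cells given 3-day exposure to a concentration series, then washed free of inhibitor and plated in drug-free soft agar; colonies stained and counted after two weeks. IC50; mean of two experiments, each in duplicate.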"}, "HT-29 [13]": {"test_system": "HT-29", "assay": "Difference in days for treated (T) and control (C) HT-29 cell tumors to reach 750 mg in mice at 200 mg/kg ip dose, days 15-29 administration", "assay_type": "functional, Mus musculus", "settings": "route intraperitoneal", "summary_of_the_method": "as §2"}, "C6 [14]": {"test_system": "C6", "assay": "as §7", "assay_type": "functional, cell-based", "settings": "Rattus norvegicus", "summary_of_the_method": "as §8"}, "HT-29 [15]": {"test_system": "HT-29", "assay": "Net reduction in tumor burden between first and last treatments of HT-29 cell tumors in mice at 200 mg/kg ip dose, days 15-29 administration", "assay_type": "functional, Mus musculus", "settings": "route intraperitoneal", "summary_of_the_method": "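NCr nu/nu nude mice (18–22 g, 6–8 per group, randomized) had tumor fragments, kept by serial passage in nude mice, implanted in the right axilla on day 0. Mice were dosed by average cage weight on the listed days, over a range from toxic to ineffective doses. Vehicle was 50 mM sodium lactate pH 4.0 or 0.5% methyl cellulose suspension. Net log cell kill was taken between first and last treatments.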"}, "[16]": {"molecular_target": "T2, Platelet-derived growth factor receptor", "assay": "as §5", "assay_type": "functional, cell-based", "summary_of_the_method": "as §6", "remark": "listed apart in the source"}, "C6 [17]": {"test_system": "C6", "assay": "C6 glioma cell growth in soft agar with discontinued treatment", "assay_type": "functional, cell-based", "settings": "Rattus norvegicus", "summary_of_the_method": "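C6 rat glioma cells (F10 Ham's, 15% horse serum, 2.5% fetal calf serum) exposed to a range of concentrations for 3 days, washed free of inhibitor, plated in drug-free soft agar. Colonies stained and counted after two weeks. IC50; mean of two experiments, each in duplicate.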"}, "COLO 205 [18]": {"test_system": "COLO 205", "assay": "Weight change of COLO 205 cell tumors in mice at 200 mg/kg ip dose, days 14-28 administration", "assay_type": "functional, Mus musculus", "settings": "route intraperitoneal", "summary_of_the_method": "as §1"}, "SK-OV-3 [19]": {"test_system": "SK-OV-3", "assay": "Difference in days for treated (T) and control (C) SKOV-3 cell tumors to reach 750 mg in mice at 200 mg/kg ip dose, days 20-34 administration", "assay_type": "functional", "settings": "route intraperitoneal", "summary_of_the_method": "as §2"}, "COLO 205 [20]": {"test_system": "COLO 205", "assay": "Difference in days for treated (T) and control (C) COLO 205 cell tumors to reach 750 mg in mice at 200 mg/kg ip dose, days 14-28 administration", "assay_type": "functional, Mus musculus", "settings": "route intraperitoneal", "summary_of_the_method": "as §2"}, "[21]": {"molecular_target": "Proto-oncogene tyrosine-protein kinase Src (Homo sapiens, UniProt P12931)", "sequence (P12931 2-536 limits assumed)": "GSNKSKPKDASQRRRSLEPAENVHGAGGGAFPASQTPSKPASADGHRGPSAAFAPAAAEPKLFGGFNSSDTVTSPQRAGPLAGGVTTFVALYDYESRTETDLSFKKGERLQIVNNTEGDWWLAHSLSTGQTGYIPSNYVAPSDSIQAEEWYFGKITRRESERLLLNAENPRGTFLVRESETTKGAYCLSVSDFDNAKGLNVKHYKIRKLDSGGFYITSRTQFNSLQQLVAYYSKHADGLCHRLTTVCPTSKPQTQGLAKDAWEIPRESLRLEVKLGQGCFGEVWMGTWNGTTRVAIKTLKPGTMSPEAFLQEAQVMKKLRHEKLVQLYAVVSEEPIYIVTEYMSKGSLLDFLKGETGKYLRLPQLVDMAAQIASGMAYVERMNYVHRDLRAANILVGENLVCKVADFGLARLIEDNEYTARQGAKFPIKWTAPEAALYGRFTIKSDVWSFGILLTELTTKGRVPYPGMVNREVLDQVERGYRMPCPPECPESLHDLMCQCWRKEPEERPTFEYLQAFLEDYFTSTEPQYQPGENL", "assay": "Inhibition of c-Src tyrosine kinase", "summary_of_the_method": "as §3"}, "NIH3T3": {"test_system": "NIH3T3", "assay": "Inhibition of NIH3T3 proliferation by sulforhodamine B assay", "assay_type": "functional, cell-based, Mus musculus", "settings": "nih3t3"}, "Mus musculus [22]": {"test_system": "Mus musculus", "assay": "Net reduction in tumor burden between the first and last treatments of PDGF-transfected fibroblast cells in mice at 100 mg/kg intraperitoneal dose, days 1-15 administration"}, "[23]": {"molecular_target": "T3, Platelet-derived growth factor receptor (PDGFr) (Rattus norvegicus, UniProt P20786+Q05030)", "assay": "Inhibition of Platelet-derived growth factor receptor autophosphorylation in C6 cells", "assay_type": "functional, cell-based", "summary_of_the_method": "as §6"}, "[24]": {"molecular_target": "Proto-oncogene tyrosine-protein kinase Src (Gallus gallus, UniProt P00523)", "assay": "Inhibition of avian c-Src tyrosine kinase"}, "[25]": {"molecular_target": "T1, Platelet-derived growth factor receptor beta", "assay": "Inhibitory concentration was evaluated against Platelet-derived growth factor receptor beta (PDGFr) tyrosine kinase"}, "[26]": {"molecular_target": "T3, Platelet-derived growth factor receptor (PDGFr)", "assay": "Inhibition of PDGF-induced autophosphorylation of PDGF-R in C6 cells"}}, "note": "Several values for one entry are separate records, joined by “and”; a condition that tells them apart may be missing. Identical values can stand only once.", "data": [{"smiles": "Cn1c(=O)c(-c2c(Cl)cccc2Cl)cc2cnc(Nc3ccccc3)nc21", "values": [{"measurement": "Weight change", "setting": "C6 [1]", "value": "Weight gain"}, {"measurement": "T-C", "setting": "Mus musculus [2]", "value": 1.7, "unit": "days"}, {"measurement": "IC50", "setting": "[3]", "value": 400, "unit": "nM"}, {"measurement": "IC50", "setting": "C6 [4]", "value": 1100, "unit": "nM"}, {"measurement": "Weight change", "setting": "SK-OV-3 [5]", "value": -2, "unit": "g"}, {"measurement": "Weight change", "setting": "HT-29 [6]", "value": -2, "unit": "g"}, {"measurement": "IC50", "setting": "[7]", "value": 20, "unit": "nM"}, {"measurement": "IC50", "setting": "[8]", "value": 260, "unit": "nM"}, {"measurement": "T-C", "setting": "C6 [9]", "value": -1.1, "unit": "days"}, {"measurement": "IC50", "setting": "C6 [10]", "value": 1100, "unit": "nM"}, {"measurement": "IC50", "setting": "C6 [11]", "value": 1800, "unit": "nM"}, {"measurement": "IC50", "setting": "C6 [12]", "value": 2900, "unit": "nM"}, {"measurement": "T-C", "setting": "HT-29 [13]", "value": 1.1, "unit": "days"}, {"measurement": "IC50", "setting": "C6 [14]", "value": 1800, "unit": "nM"}, {"measurement": "Net cell kill", "setting": "HT-29 [15]", "value": -0.5, "unit": "log10"}, {"measurement": "IC50", "setting": "[16]", "value": 20, "unit": "nM"}, {"measurement": "IC50", "setting": "C6 [17]", "value": 2900, "unit": "nM"}, {"measurement": "Weight change", "setting": "COLO 205 [18]", "value": -2, "unit": "g"}, {"measurement": "T-C", "setting": "SK-OV-3 [19]", "value": -0.4, "unit": "days"}, {"measurement": "T-C", "setting": "COLO 205 [20]", "value": -3.2, "unit": "days"}, {"measurement": "IC50", "setting": "[21]", "value": 17, "unit": "nM"}, {"measurement": "IC50", "setting": "NIH3T3", "value": "105 nM and 410 nM"}, {"measurement": "Net cell kill", "setting": "Mus musculus [22]", "value": -2.1, "unit": "log10"}, {"measurement": "IC50", "setting": "[23]", "value": 38, "unit": "nM"}, {"measurement": "IC50", "setting": "[24]", "value": 20, "unit": "nM"}, {"measurement": "IC50", "setting": "[25]", "value": 400, "unit": "nM"}, {"measurement": "IC50", "setting": "[26]", "value": 38, "unit": "nM"}]}]}
